Assay results from ChEMBL document CHEMBL4715736, “Identification of anticancer agents based on the thieno[2,3-b]pyridine and 1H-pyrazole molecular scaffolds” (2016).

Tests used:
Type in all cases: functional
786-0 = experiment: Growth inhibition of human 786-0 cells assessed as cell growth at 1 uM incubated for 48 hrs by sulforhodamine B assay relative to control; conditions: read-out: Activity
How it was run: (§1)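 NCI Developmental Therapeutics Program NCI60 panel. Compounds that were active in the 10 µM one-dose screen went on to dose–response testing. Growth at each concentration is expressed relative to untreated control (100%). GI50 (concentration giving 50% of maximal inhibition of proliferation) and TGI (concentration giving total growth inhibition) were derived from the curves.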

OVCAR-8 [1] = experiment: Growth inhibition of human OVCAR-8 cells incubated for 48 hrs by sulforhodamine B assay
How it was run: (§2)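 NCI DTP 60-line human tumour panel. Dose-response curves were run only for ligands active in the initial 10 µM screen. GI50 (concentration giving 50% of maximal inhibition of proliferation) and TGI (concentration giving total growth inhibition) were derived from these curves.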

NCI-H522 [2] = experiment: Growth inhibition of human NCI-H522 cells incubated for 48 hrs by sulforhodamine B assay
How it was run: (§3)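 NCI60 panel at the NCI Developmental Therapeutics Program. Only compounds active in the 10 µM screen went to dose-response testing. GI50, the concentration giving 50% of maximal inhibition of proliferation, and TGI, the concentration giving total growth inhibition, were derived from the dose-response curves.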

TK-10 = experiment: Growth inhibition of human TK-10 cells assessed as cell growth at 0.01 uM incubated for 48 hrs by sulforhodamine B assay relative to control; conditions: read-out: Activity
HCT-15 = experiment: Growth inhibition of human HCT-15 cells incubated for 48 hrs by sulforhodamine B assay; how it was run: as §3
SK-MEL-28 = experiment: Growth inhibition of human SK-MEL-28 cells assessed as cell growth at 100 uM incubated for 48 hrs by sulforhodamine B assay relative to control; conditions: read-out: Activity
NCI-H23 = experiment: Growth inhibition of human NCI-H23 cells assessed as cell growth at 100 uM incubated for 48 hrs by sulforhodamine B assay relative to control; conditions: read-out: Activity
KM12 = experiment: Growth inhibition of human KM12 cells assessed as cell growth at 0.1 uM incubated for 48 hrs by sulforhodamine B assay relative to control; conditions: read-out: Activity
HCC 2998 = experiment: Growth inhibition of human HCC 2998 cells incubated for 48 hrs by sulforhodamine B assay
MOLT-4 [3] = experiment: Growth inhibition of human MOLT-4 cells assessed as cell growth at 1 uM incubated for 48 hrs by sulforhodamine B assay relative to control; conditions: read-out: Activity
NCI-H522 [4] = experiment: Growth inhibition of human NCI-H522 cells assessed as cell growth at 0.01 uM incubated for 48 hrs by sulforhodamine B assay relative to control; conditions: read-out: Activity
MOLT-4 [5] = experiment: Growth inhibition of human MOLT-4 cells incubated for 48 hrs by sulforhodamine B assay; how it was run: as §3
HT-29 [6] = experiment: Growth inhibition of human HT-29 cells assessed as cell growth at 1 uM incubated for 48 hrs by sulforhodamine B assay relative to control; conditions: read-out: Activity
HT-29 [7] = experiment: Growth inhibition of human HT-29 cells assessed as cell growth at 100 uM incubated for 48 hrs by sulforhodamine B assay relative to control; conditions: read-out: Activity
HOP-92 = experiment: Growth inhibition of human HOP-92 cells incubated for 48 hrs by sulforhodamine B assay; how it was run: as §3
HCT-116 [8] = experiment: Growth inhibition of human HCT-116 cells assessed as cell growth at 0.01 uM incubated for 48 hrs by sulforhodamine B assay relative to control; conditions: read-out: Activity
RXF 393 = experiment: Growth inhibition of human RXF 393 cells incubated for 48 hrs by sulforhodamine B assay; how it was run: as §2
UO-31 = experiment: Growth inhibition of human UO-31 cells assessed as cell growth at 1 uM incubated for 48 hrs by sulforhodamine B assay relative to control; conditions: read-out: Activity
IGROV-1 = experiment: Growth inhibition of human IGROV-1 cells assessed as cell growth at 0.01 uM incubated for 48 hrs by sulforhodamine B assay relative to control; conditions: read-out: Activity
HOP-62 = experiment: Growth inhibition of human HOP-62 cells assessed as cell growth at 1 uM incubated for 48 hrs by sulforhodamine B assay relative to control; conditions: read-out: Activity
OVCAR-8 [9] = experiment: Growth inhibition of human OVCAR-8 cells assessed as cell growth at 1 uM incubated for 48 hrs by sulforhodamine B assay relative to control; conditions: read-out: Activity
NCI-H522 [10] = experiment: Growth inhibition of human NCI-H522 cells assessed as cell growth at 1 uM incubated for 48 hrs by sulforhodamine B assay relative to control; conditions: read-out: Activity
SF-268 [11] = experiment: Growth inhibition of human SF-268 cells incubated for 48 hrs by sulforhodamine B assay; how it was run: as §2
CAKI-1 [12] = experiment: Growth inhibition of human CAKI-1 cells incubated for 48 hrs by sulforhodamine B assay; how it was run: as §1
MCF7 [13] = experiment: Growth inhibition of human MCF7 cells assessed as cell growth at 0.1 uM incubated for 48 hrs by sulforhodamine B assay relative to control; conditions: read-out: Activity
HCT-116 [14] = experiment: Growth inhibition of human HCT-116 cells incubated for 48 hrs by sulforhodamine B assay; how it was run: as §3
SNB-19 = experiment: Growth inhibition of human SNB-19 cells assessed as cell growth at 0.01 uM incubated for 48 hrs by sulforhodamine B assay relative to control; conditions: read-out: Activity
SNB-75 = experiment: Growth inhibition of human SNB-75 cells assessed as cell growth at 0.1 uM incubated for 48 hrs by sulforhodamine B assay relative to control; conditions: read-out: Activity
MCF7 [15] = experiment: Growth inhibition of human MCF7 cells assessed as cell growth at 1 uM incubated for 48 hrs by sulforhodamine B assay relative to control; conditions: read-out: Activity
Hs-578T = experiment: Growth inhibition of human Hs-578T cells assessed as cell growth at 100 uM incubated for 48 hrs by sulforhodamine B assay relative to control; conditions: read-out: Activity
SW-620 = experiment: Growth inhibition of human SW-620 cells incubated for 48 hrs by sulforhodamine B assay; how it was run: as §2
CAKI-1 [16] = experiment: Growth inhibition of human CAKI-1 cells assessed as cell growth at 0.1 uM incubated for 48 hrs by sulforhodamine B assay relative to control; conditions: read-out: Activity; how it was run: as §1
SF-539 = experiment: Growth inhibition of human SF-539 cells assessed as cell growth at 100 uM incubated for 48 hrs by sulforhodamine B assay relative to control; conditions: read-out: Activity
SF-268 [17] = experiment: Growth inhibition of human SF-268 cells assessed as cell growth at 0.01 uM incubated for 48 hrs by sulforhodamine B assay relative to control; conditions: read-out: Activity
NCI/ADR-RES = experiment: Growth inhibition of human NCI/ADR-RES cells incubated for 48 hrs by sulforhodamine B assay; how it was run: as §3
[18] = read-out: LC50 (the source's name)

With `Cc1cc(C)c(NC(=O)c2sc3nc4c(cc3c2N)CN(Cc2ccccc2)CC4)c(C)c1` the growth at 1 µM (786-0) was 82%, the GI50 (OVCAR-8 [1]) was 4.72 µM and the TGI (OVCAR-8 [1]) was over 100 µM. It also gave a CC50 (OVCAR-8 [1]; [18]) of over 100 µM, a GI50 (NCI-H522 [2]) of 1.6 µM and an LC50 (NCI-H522 [2]) of over 100 µM. For the same compound, the TGI (NCI-H522 [2]) was 6.83 µM, the growth at 0.01 µM (TK-10) was 103% and the GI50 (HCT-15) was 2.12 µM. The LC50 (HCT-15) was over 100 µM, the TGI (HCT-15) was over 100 µM and the growth at 100 µM (SK-MEL-28) was -30%. It also gave a growth at 100 µM (NCI-H23) of 13%, a growth at 0.1 µM (KM12) of 103% and a GI50 (HCC 2998) of 5.33 µM. For the same compound, the TGI (HCC 2998) was 38.4 µM, the CC50 (HCC 2998; [18]) was over 100 µM and the growth at 1 µM (MOLT-4 [3]) was 96%. The growth at 0.01 µM (NCI-H522 [4]) was 96%, the GI50 (MOLT-4 [5]) was 4.15 µM and the TGI (MOLT-4 [5]) was over 100 µM. It also gave a CC50 (MOLT-4 [5]; [18]) of over 100 µM, a growth at 1 µM (HT-29 [6]) of 90% and a growth at 100 µM (HT-29 [7]) of -26%. For the same compound, the GI50 (HOP-92) was 0.877 µM, the LC50 (concentration killing 50% of the starting cells) (HOP-92) was over 100 µM and the TGI (HOP-92) was 42.6 µM. It also gave a growth at 0.01 µM (HCT-116 [8]) of 93%, a GI50 (RXF 393) of 2.45 µM and a TGI (RXF 393) of 18.5 µM. For the same compound, the CC50 (RXF 393; [18]) was over 100 µM, the growth at 1 µM (UO-31) was 77% and the growth at 0.01 µM (IGROV-1) was 101%. The growth at 1 µM (HOP-62) was 81%, the growth at 1 µM (OVCAR-8 [9]) was 91% and the growth at 1 µM (NCI-H522 [10]) was 66%. It also gave a GI50 (SF-268 [11]) of 6.93 µM, an LC50 (concentration killing 50% of cells) (SF-268 [11]) of over 100 µM and a TGI (SF-268 [11]) of 64.8 µM. The GI50 (CAKI-1 [12]) was 2.81 µM, the TGI (CAKI-1 [12]) was over 100 µM and the CC50 (CAKI-1 [12]; [18]) was over 100 µM. For the same compound, the growth at 0.1 µM (MCF7 [13]) was 91%, the GI50 (HCT-116 [14]) was 2.89 µM and the LC50 (concentration killing 50% of cells) (HCT-116 [14]) was 67.2 µM. For the same compound, the TGI (HCT-116 [14]) was 16 µM, the growth at 0.01 µM (SNB-19) was 98% and the growth at 0.1 µM (SNB-75) was 94%. It also gave a growth at 1 µM (MCF7 [15]) of 61%, a growth at 100 µM (Hs-578T) of -3% and a GI50 (SW-620) of 2.6 µM. For the same compound, the LC50 (concentration killing 50% of cells) (SW-620) was over 100 µM, the TGI (SW-620) was 17.1 µM and the growth at 0.1 µM (CAKI-1 [16]) was 90%. For the same compound, the growth at 100 µM (SF-539) was -45%, the growth at 0.01 µM (SF-268 [17]) was 98% and the GI50 (NCI/ADR-RES) was 1.64 µM. It also gave a TGI (NCI/ADR-RES) of 6.24 µM and a CC50 (NCI/ADR-RES; [18]) of over 100 µM.
